We go through three compounds from publication PMC8942377 (Science Advances, 2022).

Where no end group is shown, it is not given here.

The conditions of series [1]: following intravenous infusion; cited from earlier work.
A further series concerns SST1–5. The settings on record: cited from earlier work.
For another series, the system named is mice. Briefly: Tail flick test. The settings on record: intrathecal, 1 mg/kg, positive control. Format: in vivo, mouse. A digest of the protocol: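 Mice lightly sedated with 2% isoflurane, then given one intrathecal lumbar-puncture injection (5 μl) of saline, morphine 1 mg/kg, or test compound 0.025–0.75 mg/kg. Distal two-thirds of tail dipped in 52°C water; latency to withdrawal timed by chronometer. Result taken as mean tail flick latency.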
On the technique in general: Thermal pain tests record how soon the animal reacts.

Take octreotide: in series [1], the in vivo half-life was 1.5 h. Further, the “SS receptor subtype selectivity” value with SST1–5 was “preferentially activated SST2 over SST3 and SST5 and displayed little to no activity on SST1 or SST4”. `CN1CC[C@]23c4c5ccc(O)c4O[C@H]2[C@@H](O)C=C[C@H]3[C@H]1C5` [Morphine]: in the series on mice, the tail flick antinociception result is “robust antinociception”. With “urotensin-II (ETPDCFWKYCV; ends and bridges not checked; cysteine pairing not given here; UniProt O95399 114-124, looked up) [UII]”, in the series on SST1–5, the “activity at SST1–5” value is recorded as “low activity”.
